Sampled rows, rich in hits. Any-hit rate of the full collection: about 2.1%.
Insulin prom inh = TRM-6 insulin promoter activity inhibition; TRM-6 cells (human fetal islet line), insulin promoter-eGFP reporter, imaging; reporter expression induced with tamoxifen; inhibition, % at 2 µM; 130,000 tested, 0.9% active; AID 1273;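 active means inhibition above the mean plus 3 SD, with well images judged a real hit on visual review, cut at about 60% in these data, passing the limit was not always enough; inconclusive means inhibition over the cutoff but images rejected on review; inactive means inhibition not above the cutoff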
PKD1 kinase inh = PKD1 (human) kinase inhibition. Q15139. PKD1 kinase fluorescence polarization assay. inhibition, % (no concentration beside the values). 200,000 tested, 0.056% active; in the data active means inhibition above about 50%
Autophagy mod = autophagy modulation, high-content screen | MEF GFP-LC3 puncta imaging; test concentration mostly 10 µM | calls only at 10 µM (by protocol) | 190,000 tested, 0.98% active | AID 463193;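 active means percentage of spot-positive cells more than 3 SD above its plate mean, without a fluorescence outlier flag or 80% toxicity; inconclusive means no clear call, values can overlap the other calls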
Arbovirus inh = arbovirus infection inhibition | arbovirus infection cell-based antiviral screen | AID 1251 | 200,000 tested, 0.37% active | inhibition, % at 10 µM; in the data active means inhibition above about 30%
RBBP9 inh = human RBBP9 hydrolase inhibition. inhibition, % at 7.94 µM. recombinant RBBP9, FP-Rh probe fluorescence polarization. 220,000 tested, 0.2% active;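 active means inhibition above the campaign mean of all tested compounds plus 3 SD, cut at about 14% in these data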
Target sequence (O75884 whole entry, looked up): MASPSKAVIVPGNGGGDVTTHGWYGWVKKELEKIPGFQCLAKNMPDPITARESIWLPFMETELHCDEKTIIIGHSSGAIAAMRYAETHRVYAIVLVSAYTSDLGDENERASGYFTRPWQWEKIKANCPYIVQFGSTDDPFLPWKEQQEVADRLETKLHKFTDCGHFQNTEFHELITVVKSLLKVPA
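Measured by – fluorescence polarization · Test system – RBBP9 protein · Input – 2.5 µM RBBP9 dispensing solution, before mixing · Measure – percent inhibition from mP, scaled between DMSO and no-protein wells · Benchmarks – DMSO-treated enzyme wells and wells lacking RBBP9 · Times – preincubation 30 min plus labeling 45 min at 25 °C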
Ins promoter up = MIN6 insulin promoter up-regulation | MIN6 insulin promoter-GFP reporter, high-content imaging; stronger effect = higher value | 190,000 tested, 0.3% active | z-score at 5 µM;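 active means z-score above 3 at 5 µM with at least 500 cells counted in the well; inconclusive means wells under 500 cells, flagged as cytotoxic or low count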
Of the large screens only hits and unclear results are named; the others gave an inactive call.

N#CCc1nn(-c2ccccc2)c(N)c1C#N	none
CN(C)c1ccc(C(=O)NCC2CCCO2)cc1 (stereo not given)	none (no result: Ins promoter up)
Fc1ccccc1N1CCN(c2ncnc3nc[nH]c23)CC1	none (no result: Insulin prom inh, PKD1 kinase inh, Autophagy mod, Arbovirus inh)
Cc1ccc(Nc2nc(Cl)c(C=O)s2)cc1Cl	none (no result: Insulin prom inh, Ins promoter up)
CCc1nnc(NS(=O)(=O)c2ccc(NC(=O)COc3ccc4ccccc4c3)cc2)s1	Arbovirus inh 42
COc1ccc(C(=O)C(CCC(CNC(C)(C)C)C(=O)c2ccc(OC)cc2)CNC(C)(C)C)cc1 (stereo not given)	Ins promoter up inconclusive (no result: Insulin prom inh)
CN(C)c1cccc(C(=O)OCC(=O)Nc2ccccc2-c2ccccc2)c1	none (no result: Insulin prom inh)
Cc1cccc(-c2cc(C(=O)Nc3ccc4c(c3)OCCO4)c3ccccc3n2)c1	none
COc1ccc(C2/C=C\CN(S(=O)(=O)c3cccc4cccnc34)CC(=O)N2Cc2ccc(F)cc2)cc1 (stereo not given)	Ins promoter up 7.5 (no result: Insulin prom inh, PKD1 kinase inh, Autophagy mod, Arbovirus inh, RBBP9 inh)
Fc1ccc(Cn2cccc2C2=NC(c3ccccc3)CO2)cc1 (stereo not given)	none
Cc1nc(-c2ccc(NS(C)(=O)=O)cc2)cs1	Insulin prom inh 73.3 (no result: Ins promoter up)
CCCCOc1ccc(N2CC(C(=O)NCCc3ccc(OC)c(OC)c3)CC2=O)cc1 (stereo not given)	none
CCOC(=O)c1cc(C#N)c(SC)nc1C	none (no result: Insulin prom inh, PKD1 kinase inh, Autophagy mod, Arbovirus inh)
COc1cccc(OC)c1C(=O)NC(C)C12CC3CC(CC(C3)C1)C2 (stereo not given)	Arbovirus inh 43 (no result: Ins promoter up)
COc1ccc(CCn2c(-n3nc(C)cc3C)nc3c2c(=O)[nH]c(=O)n3C)cc1	Autophagy mod active (no result: Arbovirus inh, Ins promoter up)
COc1ccc(NC(=O)CN(c2cc(C)cc(C)c2)S(=O)(=O)c2c(C)noc2C)cc1	Autophagy mod active (no result: Insulin prom inh)
O=C(NC1CCN(Cc2ccccc2)CC1)C1CCN(S(=O)(=O)c2cccc3nsnc23)CC1	none
COC(=O)c1ccc(COc2ccc3c(C)c(C)c(=O)oc3c2)o1	Ins promoter up 3.5 (no result: Insulin prom inh)
Cc1cnc(C(=O)Nc2ccccc2-c2nnn(CC(=O)NC3CCCC3)n2)cn1	Autophagy mod active
Cc1ccc2c(c1)NC(=O)C(CC(=O)NCCCN1CCN(c3cc(C)ccc3C)CC1)O2 (stereo not given)	Autophagy mod active (no result: Insulin prom inh)
Cc1ccc(-c2cn3nc(-c4ccccc4)c(-c4ccccc4)nc3n2)cc1	none (no result: Insulin prom inh, PKD1 kinase inh, Autophagy mod, Arbovirus inh, Ins promoter up)
O=C(O)c1ccc(COc2ccc3c4c(c(=O)oc3c2)CCC4)o1	none
CC1(C)Cc2c(c(-c3ccccc3)[nH]c(=O)c2C#N)CO1	Ins promoter up 3.4 (no result: Insulin prom inh)
Cc1ccc(C2C3CN(C(C)C)CC=C3C(C#N)=C(N)C2(C#N)C#N)cc1 (stereo not given)	Ins promoter up 10.3 (no result: Insulin prom inh, PKD1 kinase inh, Autophagy mod, RBBP9 inh)
C=CCn1c(O)c(N=NC(=O)CNC(=O)/C=C/c2ccc(OC)cc2)c2ccccc21	none (no result: Insulin prom inh, PKD1 kinase inh, Autophagy mod, Arbovirus inh)
COC(=O)c1cc(C(=O)c2ccccc2)n2c(=O)/c(=C\N(C)C)sc12	none (no result: Insulin prom inh, PKD1 kinase inh, Autophagy mod, Arbovirus inh)
CCOC(=O)c1ccc(NC(=S)N(CCCN2CCN(CC)CC2)Cc2ccco2)cc1	Autophagy mod active (no result: Insulin prom inh)
CCC(C)NC(=O)c1ccccc1NC(=O)COc1ccc(OC)cc1 (stereo not given)	Insulin prom inh 79 (no result: Ins promoter up)
COc1ccc(N(CC(=O)Nc2ccc3c(c2)OCO3)S(=O)(=O)c2ccc(F)cc2)cc1	Autophagy mod active
CC(=O)c1c(COC(=O)c2cccc(C)c2)nc2ccccc2[n+]1[O-]	none (no result: Insulin prom inh, PKD1 kinase inh, Autophagy mod, Arbovirus inh)
COc1cc(NC(=O)c2cccs2)c(C(=O)OCC(=O)NC(C)c2ccccc2)cc1OC (stereo not given)	Insulin prom inh 70.3
Cc1cnc(CN2CCCC(C(=O)c3ccc4c5c(cccc35)CC4)C2)[nH]1 (stereo not given)	Autophagy mod active (no result: Insulin prom inh)
Cc1ccsc1C(=O)OCC(=O)Nc1cccc(S(=O)(=O)NC2=NCCCCC2)c1	none
O=C(Nc1ccc(Cc2ccc(NC(=O)C3CC3)cc2)cc1)C1CC1	none
CCc1cc2c(N3CCN(c4ccccc4)CC3)ncnc2s1	none
C=CCc1ccc(OCCOCCNCCCC)c(OC)c1	Autophagy mod active
CCn1c(=O)cc(SCC(=O)NCCCN2CCN(c3ccccc3F)CC2)c2ccccc21	Autophagy mod active (no result: Insulin prom inh)
CCOC(=O)c1cc(CC)sc1NC(=O)c1cc(OCC)c(OCC)c(OCC)c1	none
COc1ccc(C(=O)NN2CCCCC2)cc1OC	none
NC(=O)COC(=O)c1ccccc1OCc1ccccc1	none
COc1ccc(CN2CCN(C(=O)C3CCN(S(=O)(=O)c4cccs4)CC3)CC2)c(OC)c1OC	none
COc1ccc(N2C(=O)C3CCCN3C2c2ccc(C)cc2)cc1Cl (stereo not given)	none (no result: Insulin prom inh)
COc1ccc(C2c3c(-c4ccccc4)n[nH]c3C(=O)N2c2ccc(C(=O)O)cc2)cc1 (stereo not given)	none (no result: Insulin prom inh, PKD1 kinase inh, Autophagy mod, Arbovirus inh)
Cc1ccnc2nc(C(=O)OCC(=O)Nc3ccccc3C(C)(C)C)nn12	none
Cc1ccc(S(=O)(=O)C(C#N)c2nc3ccccc3nc2N2CCC(C)CC2)cc1 (stereo not given)	Ins promoter up 3.75
O=C(NN=C1CCN(Cc2ccccc2)CC1)c1cccc(S(=O)(=O)Nc2ccccc2Cl)c1	Ins promoter up 3
O=C(CSc1ccc2nnc(-c3cccnc3)n2n1)c1ccccc1	PKD1 kinase inh 112.3 (no result: Insulin prom inh)
Cc1ccc(NC(=O)CSCC(=O)O)c(C)c1	none (no result: Insulin prom inh)
COc1cc(NC(=O)c2n[nH]c(=O)c3ccccc23)cc(OC)c1	none (no result: Insulin prom inh, PKD1 kinase inh, Autophagy mod, Arbovirus inh)
CCSc1ncnc2sc(C)c(C)c12	Autophagy mod active
CC(C)Sc1nsc2nc(=O)c(/C=C3\C=Nc4ccccc43)c(N)n12	Arbovirus inh 34 (no result: Insulin prom inh)
Cc1cccc(NC(=S)N/N=C2/CCCCc3ccccc32)c1	none (no result: Insulin prom inh)
Cc1ccc(C2=[N+]([O-])C(C)N(O)C2(C)C)o1 (stereo not given)	none
CC(NC(=O)/C(C#N)=C1\N=C(NC(=O)c2ccco2)c2ccccc21)c1ccccc1 (stereo not given)	Ins promoter up 3.68 (no result: Insulin prom inh, PKD1 kinase inh, Autophagy mod, Arbovirus inh)
CCc1cc(C(=O)O)c(NC(=O)c2cc(OC)c(OC)c(OC)c2)s1	Arbovirus inh 76 (no result: Ins promoter up)
COc1ccc(N=Cc2c(O)c3ccccc3oc2=O)cc1	none (no result: Insulin prom inh)
COc1ccc(OC)c2[nH]c(=O)c(CCNS(=O)(=O)c3ccc(Cl)cc3)cc12	none
CCn1c2ccccc2c2cc(/C=N/n3cn[nH]c3=S)ccc21	none
COC(=O)c1cc(C(=O)c2ccc(Cl)cc2)n2c(=O)/c(=C\N(C)C)sc12	Autophagy mod active (no result: Insulin prom inh, Ins promoter up)
CCOc1ccc(N2C(=O)CC(N3CCN(c4ccccc4F)CC3)C2=O)cc1 (stereo not given)	none
CC1CN(c2nc(-c3ccccc3)nc3ccccc23)CC(C)O1 (stereo not given)	Insulin prom inh 92
CCN(CC)S(=O)(=O)c1cccc(NC(=O)COC(=O)c2cc(=O)c3ccccc3o2)c1	none (no result: Insulin prom inh, Ins promoter up)
O=C(NCCc1c[nH]c2ccccc12)C1CCN(S(=O)(=O)c2ccccc2F)CC1	none (no result: Insulin prom inh)
O=Cc1sc(Nc2ccccc2)nc1Cl	Ins promoter up 3.7
COCCN1C(=O)c2ccccc2C(C(=O)NCCN(C)C)C1c1ccc(F)cc1 (stereo not given)	Insulin prom inh 79
CCCCn1cnc2c([nH]c3ccccc32)c1=O	Insulin prom inh 82
O=C1N=C(N2CCOCC2)S/C1=C\c1ccc(-c2ccccc2Cl)o1	Autophagy mod active (no result: Insulin prom inh)
CC(=O)Nc1ccc(NC(=O)C(C)N2CCN(S(=O)(=O)c3ccc(C)cc3)CC2)cc1 (stereo not given)	none (no result: Insulin prom inh)

Screens from PubChem.
